Experimental data from article PMC7887132 (Chemistry (Weinheim an der Bergstrasse, Germany), 2020).

How the values were obtained:
tyrosine kinases = conditions: previously synthesized and tested; no reference given; cited from earlier work
c-Met = c-Met (Homo sapiens, UniProt P08581); assay: Anti-protein kinase activity, c-Met; assay type: biochemical; conditions: for IC50: read-out: Anti-protein kinase activity (IC50) c-Met; for percentage of inactivated c-Met: 1 μM of compound used as inhibitor
c-Met, sequence (P08581 25-1390): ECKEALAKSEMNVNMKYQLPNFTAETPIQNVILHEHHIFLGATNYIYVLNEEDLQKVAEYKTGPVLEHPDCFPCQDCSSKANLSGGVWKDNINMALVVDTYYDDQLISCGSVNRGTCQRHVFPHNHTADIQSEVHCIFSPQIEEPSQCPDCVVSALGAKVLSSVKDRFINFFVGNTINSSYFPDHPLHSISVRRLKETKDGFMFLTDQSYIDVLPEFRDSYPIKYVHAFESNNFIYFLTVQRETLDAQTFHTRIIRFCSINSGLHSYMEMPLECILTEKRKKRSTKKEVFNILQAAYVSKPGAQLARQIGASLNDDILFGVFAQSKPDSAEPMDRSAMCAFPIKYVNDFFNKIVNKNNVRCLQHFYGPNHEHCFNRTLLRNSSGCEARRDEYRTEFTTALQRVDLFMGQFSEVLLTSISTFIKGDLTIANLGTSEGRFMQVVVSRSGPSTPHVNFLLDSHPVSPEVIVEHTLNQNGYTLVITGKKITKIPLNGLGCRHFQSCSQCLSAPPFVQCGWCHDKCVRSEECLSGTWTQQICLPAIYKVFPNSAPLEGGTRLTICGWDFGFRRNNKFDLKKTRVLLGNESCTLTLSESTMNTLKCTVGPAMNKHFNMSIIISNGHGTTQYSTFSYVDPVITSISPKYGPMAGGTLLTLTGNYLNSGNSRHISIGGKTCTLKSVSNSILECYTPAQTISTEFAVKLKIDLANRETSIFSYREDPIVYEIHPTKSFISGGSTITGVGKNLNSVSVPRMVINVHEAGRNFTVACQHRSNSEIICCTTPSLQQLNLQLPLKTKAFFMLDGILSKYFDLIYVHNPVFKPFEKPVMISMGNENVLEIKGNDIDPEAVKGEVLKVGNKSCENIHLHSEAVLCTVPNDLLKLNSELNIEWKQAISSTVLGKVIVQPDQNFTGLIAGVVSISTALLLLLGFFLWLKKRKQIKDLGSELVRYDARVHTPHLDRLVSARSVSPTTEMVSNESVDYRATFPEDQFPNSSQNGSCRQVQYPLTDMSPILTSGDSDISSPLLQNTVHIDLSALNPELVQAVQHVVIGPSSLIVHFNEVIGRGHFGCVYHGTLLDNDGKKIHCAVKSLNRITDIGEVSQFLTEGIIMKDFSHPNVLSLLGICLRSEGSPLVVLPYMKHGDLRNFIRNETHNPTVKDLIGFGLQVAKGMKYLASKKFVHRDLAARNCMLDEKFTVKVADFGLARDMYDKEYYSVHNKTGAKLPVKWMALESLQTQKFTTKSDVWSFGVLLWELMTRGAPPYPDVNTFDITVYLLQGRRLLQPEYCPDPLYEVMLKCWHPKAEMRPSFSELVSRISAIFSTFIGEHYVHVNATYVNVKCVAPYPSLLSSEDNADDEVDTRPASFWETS
Procedure, shortened: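 ELISA kinase-kit format, run in duplicate. Met positive-control enzyme (10 μL of 0.1 unit/μL) goes into wells on ice, with kinase assay buffer containing the test compound. Kinase reaction buffer starts the reaction, 60 min at 30 °C. After washing, HRP-conjugated detection antibody PY-39 is added for 60 min at room temperature, then substrate reagent for 5–15 min, then stop solution. Absorbance is read at 450/540 nm within 30 min.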

EGFR WT = EGFR WT (Homo sapiens, UniProt P00533); assay: Anti-protein kinase activity, EGFR WT; assay type: biochemical; conditions: for IC50: read-out: Anti-protein kinase activity (IC50) EGFR WT
EGFR L858R = EGFR L858R (Homo sapiens, UniProt P00533, L858R); assay: Anti-protein kinase activity, EGFR L858R; assay type: biochemical; conditions: read-out: Anti-protein kinase activity (IC50) EGFR L858R
EGFR T790M /L858R = EGFR T790M /L858R (Homo sapiens, UniProt P00533, L858R/T790M); assay: Anti-protein kinase activity, EGFR T790M/L858R; assay type: biochemical; conditions: read-out: Anti-protein kinase activity (IC50) EGFR T790M /L858R
Abl WT = Abl WT (Homo sapiens, UniProt P00519); assay: Anti-protein kinase activity, Abl WT; assay type: biochemical; conditions: read-out: Anti-protein kinase activity (IC50) Abl WT
Abl T315I = Abl T315I (Homo sapiens, UniProt P00519, T315I); assay: Anti-protein kinase activity, Abl T315I; assay type: biochemical; conditions: read-out: Anti-protein kinase activity (IC50) Abl T315I
FLT1 = FLT1 (Homo sapiens, UniProt P17948); assay: Anti-protein kinase activity, FLT1; assay type: biochemical; conditions: read-out: Anti-protein kinase activity (IC50) FLT1
FLT1, sequence (P17948 27-1338): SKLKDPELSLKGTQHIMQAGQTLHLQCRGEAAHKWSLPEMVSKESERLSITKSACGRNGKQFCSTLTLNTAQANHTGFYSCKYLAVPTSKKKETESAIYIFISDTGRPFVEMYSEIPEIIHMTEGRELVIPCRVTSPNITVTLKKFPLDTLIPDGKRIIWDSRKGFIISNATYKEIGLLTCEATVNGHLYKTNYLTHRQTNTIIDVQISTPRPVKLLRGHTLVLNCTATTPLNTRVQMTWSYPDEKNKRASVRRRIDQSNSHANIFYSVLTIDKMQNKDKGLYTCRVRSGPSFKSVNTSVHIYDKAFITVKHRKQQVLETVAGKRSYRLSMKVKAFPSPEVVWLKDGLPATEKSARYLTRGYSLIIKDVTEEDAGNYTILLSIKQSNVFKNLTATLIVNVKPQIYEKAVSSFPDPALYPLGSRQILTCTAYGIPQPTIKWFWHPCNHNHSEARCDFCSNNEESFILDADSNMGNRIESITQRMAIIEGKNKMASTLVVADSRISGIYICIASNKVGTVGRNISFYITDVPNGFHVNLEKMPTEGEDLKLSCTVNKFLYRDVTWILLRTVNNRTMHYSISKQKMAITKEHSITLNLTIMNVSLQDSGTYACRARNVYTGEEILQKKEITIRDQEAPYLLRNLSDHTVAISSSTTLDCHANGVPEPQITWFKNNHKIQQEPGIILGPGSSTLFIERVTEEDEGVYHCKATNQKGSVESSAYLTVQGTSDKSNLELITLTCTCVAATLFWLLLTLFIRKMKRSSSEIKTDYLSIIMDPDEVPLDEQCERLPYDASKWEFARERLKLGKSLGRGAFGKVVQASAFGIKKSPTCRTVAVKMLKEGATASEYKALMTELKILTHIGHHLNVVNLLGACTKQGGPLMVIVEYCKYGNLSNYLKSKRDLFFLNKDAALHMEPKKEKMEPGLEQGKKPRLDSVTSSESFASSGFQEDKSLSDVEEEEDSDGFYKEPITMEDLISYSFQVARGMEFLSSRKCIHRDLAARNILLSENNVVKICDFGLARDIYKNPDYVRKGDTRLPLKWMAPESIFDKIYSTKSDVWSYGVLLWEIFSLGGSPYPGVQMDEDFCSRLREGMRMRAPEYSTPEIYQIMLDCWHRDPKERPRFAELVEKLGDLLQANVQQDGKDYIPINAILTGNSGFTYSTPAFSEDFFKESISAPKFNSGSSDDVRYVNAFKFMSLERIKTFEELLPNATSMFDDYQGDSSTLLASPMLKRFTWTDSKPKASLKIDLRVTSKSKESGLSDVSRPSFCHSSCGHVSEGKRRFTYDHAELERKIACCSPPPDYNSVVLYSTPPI

Solubility in water = assay type: physicochemical

| Compound | inhibitory activity as tyrosine kinases inhibitor (tyrosine kinases) | IC50 (c-Met) | IC50 (EGFR WT) | IC50 (EGFR L858R) | IC50 (EGFR T790M /L858R) | IC50 (Abl WT) | IC50 (Abl T315I) | IC50 (FLT1) | solubility in water (Solubility in water) | percentage of inactivated c-Met (c-Met) | inhibition of EGFR WT (in words) (EGFR WT) | percentage of inactivated EGFR WT (EGFR WT; 1 μM of compound used as inhibitor) | anti-c-Met activity (in words) (c-Met) |
| --- | --- | --- | --- | --- | --- | --- | --- | --- | --- | --- | --- | --- | --- |
| 2,6-di(thiazol-4-yl)pyridinophane [compound 5] | didn’t show any inhibitory activity |  |  |  |  |  |  |  |  |  |  |  |  |
| 2,15-Diaza-2,15-diheptanoyl[3.3](2,2’)(4,4’-bithiazolophane) [compound 3] |  | > 1000 nM | > 1000 nM | > 1000 nM | > 1000 nM | > 1000 nM | > 1000 nM | > 1000 nM | only slightly soluble in water |  |  |  |  |
| 2,15-diaza-2,15-bis(tert-butoxycarbonyl)[3.3](2,2’)(4,4’-bithiazolophane) [compound 1] |  | 603 nM | > 1000 nM | > 1000 nM | > 1000 nM | > 1000 nM | > 1000 nM | > 1000 nM | only slightly soluble in water | 59% | partial inhibition | 44% |  |
| CC(C)COC(=O)N1Cc2nc(cs2)-c2csc(n2)CN(C(=O)OCC(C)C)Cc2nc(cs2)-c2csc(n2)C1 [compound 4, 2,15-Bis(isobutoxycarbonyl)-2,15-diaza[3.3](2,2’)(4,4’-bithiazolophane)] |  | > 1000 nM | > 1000 nM | > 1000 nM | > 1000 nM | > 1000 nM | > 1000 nM | > 1000 nM | only slightly soluble in water | 5% |  |  | showed anti-c-Met activity |
| 2,15-diaza[3.3](2,2’)(4,4’-bithiazolophanium) dichloride [compound 2] |  | > 1000 nM | > 1000 nM | > 1000 nM | > 1000 nM | > 1000 nM | > 1000 nM | > 1000 nM | almost freely soluble in water | 33% |  |  | showed anti-c-Met activity |
